Laboratory results taken from ChEMBL document CHEMBL4330087, “Synthesis, antimicrobial activity, attenuation of aminoglycoside resistance in MRSA, and ribosomal A-site binding of pyrene-neomycin conjugates” (Eur J Med Chem, 2019).
In brackets after ≈: the same amount, converted by molar mass. Activity calls are given as the source filed them. No cut-off for these calls is given here.

Experiments:
Ribosomal RNA A-site [1] = test: Displacement of F-NEO from human cytosolic rRNA-A site after 10 to 20 mins by fluorescence assay; format: nucleic-acid assay
Summary of the method: (§1)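 A 100 nM F-NEO:A-site RNA complex in 10 mM HEPES, 50 mM NaCl, 0.04 mM EDTA, pH 7.0 was titrated with 2-fold dilutions of ligand from 20 to 0.009 μM, or from 60 or 40 μM for weaker ligands. Incubated 10-20 min at room temperature, fluorescence read at ex 485/em 525 nm. IC50 from dose-response curve fit.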

Staphylococcus aureus [2] = test: Antibacterial activity against NEO-sensitive Staphylococcus aureus 25923 after 15 to 20 hrs by CLSI protocol based microdilution assay; format: functional
Summary of the method: (§2)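 CLSI broth microdilution on exponential-phase bacteria at ~3×10^5 cells/mL in cation-adjusted Mueller-Hinton broth. Serial 2-fold dilutions gave final concentrations of 50 to 0.78 μM; compound stocks were 10× in 10% DMSO. Incubated at 37 °C for 15-20 h, growth read at A595. Percent inhibition averaged over triplicates; MIC in μM.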

[3] = Toxicity in Caenorhabditis elegans infected with methicillin-resistant Staphylococcus aureus assessed as effect on nematode larvae viability by measuring decrease in formazan production at 6.25 to 50 uM after 24 hrs by MTT assay relative to control
Ribosomal RNA A-site [4] = test: Binding affinity to rRNA-A site in human MDA-MB-231 cells assessed as inhibition of protein translation; format: cell-based
Bacillus anthracis = test: Antibacterial activity against NEO-sensitive Bacillus anthracis BA852 after 15 to 20 hrs by CLSI protocol based microdilution assay; format: functional; summary of the method: as §2
Streptococcus pyogenes = test: Antibacterial activity against NEO-resistant Streptococcus pyogenes C203 after 15 to 20 hrs by CLSI protocol based microdilution assay; format: functional; summary of the method: as §2
[5] = Toxicity in Caenorhabditis elegans infected with methicillin-resistant Staphylococcus aureus assessed as effect on nematode larvae viability by measuring decrease in formazan production at 3.13 to 1.56 uM after 24 hrs by MTT assay
[6] = tested on: Staphylococcus epidermidis; test: Antibacterial activity against NEO-sensitive Staphylococcus epidermidis 12384 after 15 to 20 hrs by CLSI protocol based microdilution assay; format: functional; summary of the method: as §2
Staphylococcus aureus [7] = test: Antibacterial activity against methicillin-resistant Staphylococcus aureus 33591 after 15 to 20 hrs by CLSI protocol based microdilution assay; format: functional; summary of the method: as §2
Staphylococcus aureus [8] = test: Antibacterial activity against NEO-sensitive Staphylococcus aureus C1 after 15 to 20 hrs by CLSI protocol based microdilution assay; format: functional
Summary of the method: (§3)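 CLSI broth microdilution MIC in triplicate on exponential-phase cells, ~3×10^5 cells per mL in cation-adjusted Mueller-Hinton broth. Compound was added from 10× stocks in 10% DMSO as serial 2-fold dilutions, final 50 to 0.78 μM. Plates were incubated at 37 °C, humidified, 15-20 h. Growth was read as absorbance at 595 nm, and percent inhibition was averaged over triplicates.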

Escherichia coli [9] = test: Antibacterial activity against multidrug-resistant Escherichia coli H4H after 15 to 20 hrs by CLSI protocol based microdilution assay; format: functional; summary of the method: as §2
Staphylococcus aureus [10] = test: Antibacterial activity against NEO-sensitive Staphylococcus aureus C2 after 15 to 20 hrs by CLSI protocol based microdilution assay; format: functional; summary of the method: as §3
[11] = tested on: Mycolicibacterium smegmatis; test: Antibacterial activity against NEO-sensitive Mycobacterium smegmatis after 15 to 20 hrs by CLSI protocol based microdilution assay; format: functional; summary of the method: as §2
Staphylococcus aureus [12] = test: Antibacterial activity against methicillin-resistant Staphylococcus aureus A960649 after 15 to 20 hrs by CLSI protocol based microdilution assay; format: functional; summary of the method: as §2
Staphylococcus aureus [13] = test: Antibacterial activity against methicillin-resistant Staphylococcus aureus SU-5 after 15 to 20 hrs by CLSI protocol based microdilution assay; format: functional; summary of the method: as §2
Staphylococcus aureus [14] = test: Antibacterial activity against methicillin-resistant Staphylococcus aureus M0602 after 15 to 20 hrs by CLSI protocol based microdilution assay; format: functional; summary of the method: as §2
Staphylococcus aureus [15] = test: Antibacterial activity against NEO-sensitive Staphylococcus aureus NRS77 after 15 to 20 hrs by CLSI protocol based microdilution assay; format: functional; summary of the method: as §3
Escherichia coli [16] = test: Antibacterial activity against NEO-sensitive Escherichia coli harboring TolC mutant after 15 to 20 hrs by CLSI protocol based microdilution assay; format: functional; summary of the method: as §2
Staphylococcus aureus [17] = test: Antibacterial activity against NEO-sensitive Staphylococcus aureus harboring NorA mutant after 15 to 20 hrs by CLSI protocol based microdilution assay; format: functional; summary of the method: as §2
Staphylococcus aureus [18] = test: Antibacterial activity against NEO-sensitive Staphylococcus aureus 6538 after 15 to 20 hrs by CLSI protocol based microdilution assay; format: functional; summary of the method: as §3
Ribosomal RNA A-site [19] = test: Displacement of F-NEO from Escherichia coli rRNA-A site after 10 to 20 mins by fluorescence assay; format: nucleic-acid assay; summary of the method: as §1
Escherichia coli [20] = test: Antibacterial activity against NEO-sensitive Escherichia coli ATCC 25922 after 15 to 20 hrs by CLSI protocol based microdilution assay; format: functional; summary of the method: as §2

NC[C@@H]1O[C@H](O[C@H]2[C@@H](O)[C@H](O[C@@H]3[C@@H](O)[C@H](N)C[C@H](N)[C@H]3O[C@H]3O[C@H](CN)[C@@H](O)[C@H](O)[C@H]3N)O[C@@H]2CO)[C@H](N)[C@@H](O)[C@@H]1O [FRAMYCETIN]
IC50 (Ribosomal RNA A-site [1]): 0.076 µM
MIC (Staphylococcus aureus [2]): 1.56 µM (≈ 0.959 µg/mL)
Activity [3]: 50 to 75%
IC50 (Ribosomal RNA A-site [4]): 0.139 µM
MIC (Bacillus anthracis): 1.56 µM (≈ 0.959 µg/mL)
MIC (Streptococcus pyogenes): inactive
Activity [5]: Non-Toxic
MIC [6]: 1.56 µM (≈ 0.959 µg/mL)
MIC (Staphylococcus aureus [7]): 400 µM (≈ 246 µg/mL)
MIC (Staphylococcus aureus [8]): 3.2 µM (≈ 1.97 µg/mL)
MIC (Escherichia coli [9]): 400 µM (≈ 246 µg/mL)
MIC (Staphylococcus aureus [10]): 6.3 µM (≈ 3.87 µg/mL)
MIC [11]: 0.78 µM (≈ 0.479 µg/mL)
MIC (Staphylococcus aureus [12]): 100 µM (≈ 61.5 µg/mL)
MIC (Staphylococcus aureus [13]): 200 to 400 µM (≈ 123 to 246 µg/mL)
MIC (Staphylococcus aureus [14]): > 400 µM
MIC (Staphylococcus aureus [15]): 1.6 µM (≈ 0.983 µg/mL)
MIC (Escherichia coli [16]): 1.56 µM (≈ 0.959 µg/mL)
MIC (Staphylococcus aureus [17]): 1.56 µM (≈ 0.959 µg/mL)
MIC (Staphylococcus aureus [18]): 3.2 µM (≈ 1.97 µg/mL)
IC50 (Ribosomal RNA A-site [19]): 0.087 µM
MIC (Escherichia coli [20]): 3.13 µM (≈ 1.92 µg/mL)
